# The entries come from a sample that favours hits as a whole.
# Diaphorase inh: inhibits diaphorase or chemically oxidizes, flagging diaphorase assay artifacts. diaphorase resazurin-to-resorufin fluorescence, NADH, 16 min; bacterial (C. kluyveri) enzyme, not human. inhibition, % at 20 µM. actives 0.69% (n = 190,000). AID 1217;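 active = primary screen inhibition at 20 µM above a set limit, cut at about 50% in these data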
#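 controls = No-NADH positive control and DMSO neutral control | system = Clostridium kluyveri diaphorase enzyme | timing = reaction incubation of 16 min at room temperature | signal = resorufin fluorescence 544/590 nm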
# Diaphorase act: diaphorase activation or chemical reduction counter-screen | Diaphorase/resazurin coupled assay, resorufin fluorescence, 16 min; hits give high values; 1 = vehicle wells, 0 = NADH-free wells | activation factor at 20 µM | actives 0.005% (n = 190,000) | AID 1229;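 active = diaphorase activity raised at least twofold by the compound at 20 µM; inactive = activation factor below 2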
#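 Material: purified diaphorase enzyme from Clostridium kluyveri / Medium: HEPES pH 7.4 buffer with MgCl2 and Tween 20 / Schedule: enzyme reaction of 16 min at room temperature / Measured by: resorufin fluorescence, excitation 544 nm, emission 590 nm / Evaluation: rise in resorufin formation, marking diaphorase activation or chemical reduction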
# Lmaj promast: reduces viability of Leishmania major promastigotes. resazurin fluorescence viability. inhibition, % at 10 µM. actives 9% (n = 200,000). AID 1063;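 also: promastigotes grown with compound for 44 hours at 28 °C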
# Redox H2O2 prof: compounds producing H2O2 with reducing agent – biochemical, NIH compound library profiling, artefact control for MLSCN library redox annotation, primary screen; DTT-dependent redox cycling H2O2, phenol red/HRP absorbance; 100% = 100 µM peroxide control, 0% = buffer; activation, % at 10 µM; actives 0.03% (n = 200,000); AID 878;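 active = activation of at least 50% relative to the plate's high and low controls in the primary single-dose screen; inactive = activation below 50%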;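 also: compound incubated with DTT at 0.8 mM final as the reducing agent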
# G6PDH counter: counter-screen for G6PDH assay hits: L. mesenteroides G6PDH inhibition; actives 0.12% (n = 200,000); Purified L. mesenteroides G6PDH, diaphorase/resazurin coupled fluorescence, 45 min; inhibition, % at 5 µM; AID 1020
# PfGluPho inh: PfG6PD (Plasmodium falciparum) enzyme inhibition; inhibition, % at 20 µM; actives 0.78% (n = 350,000); PfGluPho enzyme, NADPH resazurin-diaphorase fluorescence;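 active = inhibition reaching at least a set limit at 20 µM in the primary screen, cut at about 59% in these data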
# A number is an active result; n = inactive; x = no result given. Rule as the data show it, unless noted: active = inhibition above about 50%; inactive = the rest.
SMILES,Diaphorase inh,Diaphorase act,Lmaj promast,Redox H2O2 prof,G6PDH counter,PfGluPho inh
O=S(=O)(Nc1cccc(-c2cn3cccnc3n2)c1)c1ccccc1,n,n,88.4,n,n,n
CCOc1ccc(Cl)cc1/C=N/NC(=O)c1ccccc1,n,n,n,n,n,n
COc1ccc(/C=N/NC(=O)c2nc(-c3ccccc3)n(-c3ccccc3)n2)cc1,n,n,n,n,n,n
CC1Cc2ccccc2N1S(=O)(=O)c1cccs1 (stereo not given),n,n,90,n,n,n
C(=C\c1ccccc1)/C=N/Nc1nc(N2CCOCC2)nc(N2CCOCC2)n1,n,n,n,n,n,n
CCOc1cc(/C=C(\C#N)C(=O)Nc2ccccc2[N+](=O)[O-])ccc1OCc1cccc2ccccc12,n,n,n,n,n,x
CN(c1ccccc1)S(=O)(=O)c1ccc(C(=O)Nc2nnc(C3CC3)s2)cc1,x,x,x,x,x,n
CC1CN(C2CCN(C(=O)c3ccccc3Cl)CC2)CC(C)O1 (stereo not given),n,n,88.4,n,n,n
CCC1C/C(=C\c2cccnc2)C(=O)/C(=C/c2cccnc2)C1 (stereo not given),n,n,100.4,n,n,n
Cn1nc(C(=O)NCc2ccccc2)c2c1-c1ccccc1S(=O)(=O)C2,x,x,x,x,x,n
Cc1ccc(-n2nc(C)c(/C=N/NC(=O)c3cccnc3)c2Cl)cc1,n,n,57,x,n,n
Cc1csc(NC(=O)c2cc([N+](=O)[O-])cc([N+](=O)[O-])c2)n1,n,n,94,n,n,n
CC(NCc1cc(Br)ccc1OCC(=O)NCc1ccccc1)c1ccccc1 (stereo not given),n,n,98,n,n,n
O=C(NCCN1CCOCC1)c1ccc2c(c1)N(Cc1c(F)cccc1Cl)C(=O)c1ccccc1S2,n,n,100,n,n,n
CCC(=O)N1CCc2cc(S(=O)(=O)NC(CC(C)C)C(=O)N3CCc4ccccc43)ccc21 (stereo not given),n,n,100,n,n,n
COc1ccc(-c2csc(=NCCO)n2-c2ccccc2)cc1,x,x,x,x,x,n
O=C1COc2ccc(C(=O)c3ccccc3C(=O)NCc3ccccc3)cc2N1,n,n,n,n,n,n
COc1cc(C(=O)OCCN2CCOCC2)ccc1O,n,n,56,n,n,n
CCCN1CCN(C(=O)c2oc3c(Cl)cccc3c2C)CC1,x,x,x,x,x,n
c1cc(C2CCN(Cc3nc(-c4ccc5c(c4)OCO5)no3)CC2)ccn1,n,n,94.6,n,n,n
CCOC(=O)CCN(Cc1cccs1)S(=O)(=O)c1ccc(Cl)cc1,n,n,97,n,n,n
COc1ccc(C(=O)/C=C/C(=O)N(Cc2ccc(F)cc2)C(C(=O)NC2CCCCC2)c2ccncc2)c(O)c1 (stereo not given),n,n,71,n,n,n
CCn1c(SCC(=O)N/N=C/c2ccc(OC)c(OC)c2)nc2ccccc21,n,n,96.8,n,n,n
CCN(CC)CCCn1c2c(c(SCC(=O)Nc3ccc4c(c3)OCO4)nc1=O)CCC2,x,x,x,x,x,n
O=[N+]([O-])c1cccnc1-n1cnc2ccccc21,n,n,n,n,n,n
SMILES,Diaphorase inh,Diaphorase act,Lmaj promast,Redox H2O2 prof,G6PDH counter,PfGluPho inh
Oc1ccc(CN2CCCc3ccccc32)c2cccnc12,77,n,n,n,n,n
COc1ccc(CC2(CO)CCN(C(C)Cc3ccc(Cl)cc3)CC2)cc1 (stereo not given),n,n,86,n,n,n
Cc1cc(Cl)cc(C)c1OCC(=O)N1CCN(c2ncccn2)CC1,x,x,x,x,x,n
CCOc1cccc(/C=N/NC(=S)Nc2ccccc2[N+](=O)[O-])c1O,n,n,95,n,n,n
c1ccc2cc(CN3CCOCC3)ccc2c1,n,n,54.0,n,n,n
N#Cc1cc(NC2CCCC2)c([N+](=O)[O-])cc1C#N,n,n,61,n,n,n
OCCC1CN(Cc2ccccc2OC2CCCC2)CCN1Cc1ccsc1 (stereo not given),n,n,61,n,n,n
CCNC(=S)NC1CC2CCCC(C1)N2Cc1ccco1 (stereo not given),n,n,n,n,n,n
N/C(=N\c1nc2c(c(=O)[nH]1)CCCC2)Nc1ccccc1,n,n,n,n,n,n
Cc1ccc(CC2(O)CC(C)N(C)CC2C)c(C)c1 (stereo not given),n,n,69,n,n,n
CCOC(=O)CNC(=S)N(CCCN1CCCCC1)Cc1cccs1,n,n,n,n,n,n
COc1cc2c(cc1OC)CN(Cc1cc(OC)c(O)c(OC)c1)CC2,n,n,n,n,53,n
CCCn1c(=O)c(C(=O)OCC)c(O)c2cc(Br)ccc21,n,n,n,n,n,n
Cc1ccc(-n2c(=S)[nH]c3c(oc4ccccc43)c2=O)cc1C,62.3,n,n,n,n,n
Cc1cc(C(=O)CSc2nnc(N)s2)c(C)n1Cc1cccs1,n,n,n,n,n,n
O=C(CCc1nc2ccccc2c(=O)[nH]1)OCc1cccc(C(F)(F)F)c1,n,n,63.2,n,n,n
CC(CC(=O)c1ccc(F)cc1)N1CCN(c2ccccc2)CC1 (stereo not given),x,x,x,x,x,n
Cc1ccc(-n2c(C)cc(C(=O)CSc3n[nH]c(N)n3)c2C)cc1,n,n,95.1,n,n,n
NC(=O)COc1ccc(NC(=O)CC23CC4CC(CC(C4)C2)C3)cc1,x,x,x,x,x,n
O=C(Nc1ccc(Nc2ccccc2)cc1)C(Cl)(Cl)Cl,n,n,78.4,n,n,n
O=C(c1cccc(Cl)c1)N1CCC(N2CCC(C(=O)N3CCOCC3)CC2)CC1,n,n,n,n,n,n
CCNC(=O)NC(=O)C(C)OC(=O)[C@H](C)NS(=O)(=O)c1c(C)c(C)cc(C)c1C (stereo not given in full),x,x,x,x,x,n
CCC(c1nnnn1C(C)(C)C)N(Cc1cccs1)Cc1cc2cc(C)c(C)cc2n2nnnc12 (stereo not given),x,x,78,n,x,n
Cc1ccc(COn2c(-c3ccc(Cl)cc3)nc3ccc([N+](=O)[O-])cc32)cc1,n,n,n,n,n,n
O=C(NCc1ccc2c(c1)OCO2)c1cc(=O)[nH]c2ccccc12,x,x,x,x,x,n
COc1ccc(S(=O)(=O)N2CCN(C(=O)c3ccco3)CC2)cc1C(C)(C)C,x,x,x,x,x,n
CCN(CC)c1ccc(C(=O)Nc2cccc(F)c2)cc1,n,n,n,n,n,n
O=C(c1cc(Cl)ccc1[N+](=O)[O-])n1cnc2ccccc21,n,n,55.4,n,n,n
O=C(CCCn1c(=S)[nH]c2ccsc2c1=O)Nc1ccc2c(c1)OCCO2,n,n,n,n,n,n
C[n+]1c(/C=C/c2ccc(O)cc2)ccc2ccccc21,x,x,x,x,x,n

# High-throughput results: PubChem BioAssay, several laboratories
